This is an account of results in ChEMBL document CHEMBL1144512, “Synthesis and trypanocidal activity of ent-kaurane glycosides” (2007).

The test system of assay [1] is Trypanosoma cruzi. As to the kind of experiment: Trypanocidal activity against Trypanosoma cruzi Y blood stream trypomastigotes assessed as parasite lysis at 1.25 mM relative to control. The class given is functional. The method in brief: (§1)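 Infected blood with Y-strain bloodstream trypomastigotes was exposed to compound in 1% DMSO plus TCM199 at final 0.31–5.0 mM. Tubes were incubated 24 h at 4C. An aliquot was examined microscopically and parasites counted. Activity was calculated as percent parasite reduction versus negative control (1% DMSO + TCM199). DMSO and gentian violet control tubes were run in parallel.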

Assay [2] deals with Trypanosoma cruzi. As to the kind of experiment: Trypanocidal activity against blood stream Trypanosoma cruzi Y trypomastigotes assessed as parasite lysis at 5 mM relative to control. The class given is functional. The method in brief:
as §1

Assay [3] deals with Trypanosoma cruzi. The experiment in a line: Trypanocidal activity against Trypanosoma cruzi Y blood stream trypomastigotes assessed as parasite lysis at 2.50 mM relative to control. The class given is functional. A digest of the protocol:
as §1

Assay [4] deals with Trypanosoma cruzi. The experiment in a line: Trypanocidal activity against Trypanosoma cruzi Y blood stream trypomastigotes assessed as parasite lysis at 0.31 mM relative to control. In kind it is functional. The method in brief: as §1
The subject of assay [5] is Trypanosoma cruzi. The experiment in a line: Trypanocidal activity against Trypanosoma cruzi Y blood stream trypomastigotes assessed as parasite lysis at 0.63 mM relative to control. In kind it is functional. The method in brief:
as §1

Assay [6] deals with Trypanosoma cruzi. As to the kind of experiment: Trypanocidal activity in Swiss albino mouse inoculated with Trypanosoma cruzi Y blood trypomastigotes assessed as parasitaemia reduction administered after 7th day of inoculation at 250 mg/kg, po after 6 hrs relative to control. The arrangement: scale not given: the % may be the effect or the level left. In kind it is functional. A digest of the protocol:
(§2)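 Male Swiss albino mice (18–20 g, 30 days old) were infected ip with 5×10^4 Y-strain blood trypomastigotes. At peak parasitaemia (day 7), a single oral 250 mg/kg dose in DMSO 0.1 mL plus LIT 0.9 mL was given. Circulating parasites were counted microscopically before and 4 and 6 h after dosing. Percent reduction was taken versus pre-treatment count, with three mice per group, mean ± SD, and Split-Plot test.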

Assay [7] has as its system Trypanosoma cruzi. The experiment in a line: Trypanocidal activity in Swiss albino mouse inoculated with Trypanosoma cruzi Y blood trypomastigotes assessed as parasitaemia reduction administered after 7th day of inoculation at 250 mg/kg, po after 4 hrs relative to control. The arrangement: scale not given: the % may be the effect or the level left. The class given is functional. A digest of the protocol:
as §2

For assay [8], the system named is Blood. The experiment in a line: Induction of total haemolysis in Albino mouse blood infected with Trypanosoma cruzi Y at 1.25 mM. In kind it is functional, tissue-based. The method in brief: (§3)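 Erythrocyte lysis was scored in the in vitro trypomastigote tubes as partial or total haemolysis. Infected blood (0.2 mL) was mixed with compound in 1% DMSO plus TCM199 at final 0.31, 0.63, 1.25, 2.50 and 5.0 mM. Tubes were incubated 24 h at 4C and examined microscopically.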

The test system of assay [9] is Blood. As to the kind of experiment: Induction of total haemolysis in Albino mouse blood infected with Trypanosoma cruzi Y at 5 mM. In kind it is functional, tissue-based. A digest of the protocol: as §3
For assay [10], the system named is Blood. The experiment in a line: Induction of total haemolysis in Albino mouse blood infected with Trypanosoma cruzi Y at 2.5 mM. The class given is functional, tissue-based. A digest of the protocol:
as §3

The structures appear in SMILES notation. Calls of active or inactive are those of the source. No cut-off for these calls is given here.

On to `C=C1C[C@@]23CC[C@@H]4[C@](C)(CO)CCC[C@@]4(C)[C@@H]2CC[C@H]1C3`, for which the figures for the Activity in the assay on Trypanosoma cruzi [1], with Trypanosoma cruzi [2] and with Trypanosoma cruzi [3] were 66%, 100% and 72%, respectively.

As to `C=C1C[C@@]23CCC4[C@](C)(CO[C@@H]5O[C@@H](CO)[C@H](O)[C@@H](O)[C@@H]5OC(C)=O)CCC[C@@]4(C)C2CC[C@@H]1C3` (stereo partly specified), the Activity in the assay with Trypanosoma cruzi [1] worked out at 0%; with Trypanosoma cruzi [2], 56%; in the assay with Trypanosoma cruzi [3], 0%.

As to `CN(C)c1ccc(C(=C2C=CC(=[N+](C)C)C=C2)c2ccc(N(C)C)cc2)cc1.[Cl-]` [GENTIAN VIOLET], the Activity in the assay on Trypanosoma cruzi [1] was found to be 100%; with Trypanosoma cruzi [4], 67%; with Trypanosoma cruzi [5], 100%; with Trypanosoma cruzi [3], 100%.

Take `C=C1C[C@@]23CCC4[C@@](C)(CCC[C@@]4(C)C(=O)OC)C2CC[C@@H]1C3` (stereo partly specified): the Activity is recorded as 88% in the assay with Trypanosoma cruzi [1]; 45% in the assay with Trypanosoma cruzi [4]; 51.5% with Trypanosoma cruzi [6]; 56.5% in the assay on Trypanosoma cruzi [7]; 100% with Trypanosoma cruzi [2]; 48% in the assay with Trypanosoma cruzi [5]. The Activity in the assay with Trypanosoma cruzi [3] stood at 100%.

In the case of `COC(=O)[C@]1(C)CCC[C@@]2(C)C3CC[C@@H]4C[C@@]3(CCC21)C[C@@H]4CO` (stereo partly specified), the Activity in the assay with Trypanosoma cruzi [4] is reported as 45%; in the assay with Trypanosoma cruzi [2], 100%; in the assay with Trypanosoma cruzi [5] it was 94%; in the assay on Trypanosoma cruzi [3] it was 100%.

As for `C=C1C[C@@]23CC[C@H]4[C@@](C)(CCC[C@@]4(C)C(=O)O)[C@@H]2CC[C@@H]1C3` [KAURENOIC ACID], the outcome with Blood [8], in the assay on Blood [9] and with Blood [10] was Active. The Activity was 100% with Trypanosoma cruzi [1]; 0% in the assay on Trypanosoma cruzi [4]; 100% in the assay with Trypanosoma cruzi [2]; 90% with Trypanosoma cruzi [5]; 100% with Trypanosoma cruzi [3].

As for `O=C(Cn1ccnc1[N+](=O)[O-])NCc1ccccc1` [BENZNIDAZOLE], the Activity with Trypanosoma cruzi [6] is on record as 92.6%; in the assay with Trypanosoma cruzi [7], 91.7%.
